Data on 1 compound can be found in ChEMBL document CHEMBL4196021, “Targeting G-quadruplex DNA structures in the telomere and oncogene promoter regions by benzimidazole‒carbazole ligands” (Eur J Med Chem, 2018).

For experiment [1], the target named is Quadruplex DNA. As to the kind of experiment: Displacement of thiazole orange from human c-Myc G-quadruplex DNA after 5 mins in presence of KCl by fluorescence assay. Format: nucleic-acid assay. The method in brief: (§1)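 Thiazole orange displacement from a G4 DNA–TO complex (1 µM TO + 0.5 µM G4 DNA) in 10 mM Tris-HCl pH 7.4, 100 mM KCl, 0.1 mM EDTA. Ligand was added in increasing steps, with 5 min incubation each. Fluorescence read at ex 501/em 531 nm; % displacement = 100 − (Ft/F0 × 100). DC50 is the ligand concentration giving 50% displacement, read from plots; average of two independent experiments.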

In experiment [2] the target is Quadruplex DNA. As to the kind of experiment: Displacement of thiazole orange from human c-Kit1 G-quadruplex DNA after 5 mins in presence of KCl by fluorescence assay. Format: nucleic-acid assay. An outline of the steps: as §1
Experiment [3] concerns the target Quadruplex DNA. In words: Displacement of thiazole orange from human Bcl2 G-quadruplex DNA after 5 mins in presence of KCl by fluorescence assay. The experiment is classed as nucleic-acid assay. An outline of the steps:
as §1

Another experiment deals with MCF7. As to the kind of experiment: Cytotoxicity against human MCF7 cells assessed as reduction in cell viability after 72 hrs by MTT assay. Format: functional, cell-based. An outline of the steps:
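HeLa and MCF7 cells in log phase were seeded for 24 h, then exposed to a range of ligand concentrations for 72 h. MTT (5 mg/ml stock) was added for 4 h, formazan dissolved in DMSO, and absorbance read at 570 nm. Three independent experiments in triplicate, mean ± SD.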
For orientation: Tetrazolium dyes change colour on reduction, which living cells bring about.

Experiment [4] relates to Quadruplex DNA. In words: Binding affinity to human VEGF G-quadruplex DNA assessed as stabilization of parallel stranded topology after 5 mins in presence of KCl by CD spectroscopic method. Format: nucleic-acid assay. The method in brief:
(§2)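 CD spectra of 5 µM G4 DNA in 10 mM Tris-HCl pH 7.4, 100 mM KCl, 0.1 mM EDTA, with or without ligand. Mixtures were heated 95 °C for 5 min and slowly cooled to room temperature. Recorded 200–400 nm at 25 °C, 100 nm/min, 2 s response, 1 cm cell; average of three scans.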

The test system of experiment [5] is Quadruplex DNA. As to the kind of experiment: Stabilization of VEGF G-quadruplex DNA in human HeLa cells assessed as decrease in VEGF mRNA level after 24 hrs by RT-PCR method. The experiment is classed as cell-based. The method in brief:
(§3)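 HeLa cells exposed to increasing ligand concentrations (5 and 10 µM named) for 24 h, with DMSO-treated cells as control. Total RNA was extracted with TRI reagent and DNase I-treated. c-MYC and VEGF transcripts were quantified by qRT-PCR, normalized to GAPDH, and expressed as relative fold change.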

For experiment [6], the system named is Quadruplex DNA. As to the kind of experiment: Induction of conformational changes in human Bcl2 G-quadruplex DNA assessed as inversion from potassium ion stabilized hybrid type mixed parallel/antiparallel G-quadruplex to stable telomere parallel-stranded G-quadruplex after 5 mins in presence of KCl by CD spectroscopic method. The experiment is classed as nucleic-acid assay. The method in brief:
as §2

Experiment [7] addresses Telomerase reverse transcriptase (Homo sapiens, UniProt O14746). As to the kind of experiment: Inhibition of telomerase (unknown origin) by TRAP-LIG assay. An outline of the steps:
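Telomerase activity measured by modified TRAP-LIG assay across ligand concentrations of 0.01 to 2 µM (11 levels). Positive and negative controls included. Inhibition was judged from the intensity and number of telomeric ladder bands.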

In experiment [8] the test system is Quadruplex DNA. In words: Binding affinity to human VEGF G-quadruplex DNA at 0.6 uM after 5 mins in presence of KCl by fluorescence spectroscopic method. The experiment is classed as nucleic-acid assay. The method in brief:
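Fluorescence titration at 25 °C with 0.6 µM ligand in 10 mM Tris-HCl pH 7.4, 100 mM KCl, 0.1 mM EDTA. Preformed G4 DNA was added stepwise, with 5 min incubation before each spectrum. Excitation 330 nm; emission 350–550 nm, slit 5 nm.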

Experiment [9] concerns Quadruplex DNA. In words: Binding affinity to human c-Myc G-quadruplex DNA assessed as change in melting temperature in presence of KCl by CD spectroscopic method. The experiment is classed as nucleic-acid assay. An outline of the steps: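 CD melting of 5 µM G4 DNA in 10 mM Tris-HCl pH 7.4, 25 mM KCl, 0.1 mM EDTA. Ligand was present during folding (heating, slow cooling). Spectra 200–400 nm over 20–96 °C in 2 °C steps, buffer blank subtracted. Tm was taken from normalized ellipticity at the positive maximum (262 nm for promoter G4s). ΔTm = ligand-bound minus DNA alone; average of two independent experiments.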

The test system of experiment [10] is Quadruplex DNA. In words: Stabilization of c-Myc G-quadruplex DNA in human HeLa cells assessed as decrease in c-Myc mRNA level after 24 hrs by RT-PCR method. The experiment is classed as cell-based. The method in brief:
as §3

Active and inactive are the calls of the source. The calls are words filed in the database; no cut-off is given here.

Chain of Telomerase reverse transcriptase (O14746 whole entry): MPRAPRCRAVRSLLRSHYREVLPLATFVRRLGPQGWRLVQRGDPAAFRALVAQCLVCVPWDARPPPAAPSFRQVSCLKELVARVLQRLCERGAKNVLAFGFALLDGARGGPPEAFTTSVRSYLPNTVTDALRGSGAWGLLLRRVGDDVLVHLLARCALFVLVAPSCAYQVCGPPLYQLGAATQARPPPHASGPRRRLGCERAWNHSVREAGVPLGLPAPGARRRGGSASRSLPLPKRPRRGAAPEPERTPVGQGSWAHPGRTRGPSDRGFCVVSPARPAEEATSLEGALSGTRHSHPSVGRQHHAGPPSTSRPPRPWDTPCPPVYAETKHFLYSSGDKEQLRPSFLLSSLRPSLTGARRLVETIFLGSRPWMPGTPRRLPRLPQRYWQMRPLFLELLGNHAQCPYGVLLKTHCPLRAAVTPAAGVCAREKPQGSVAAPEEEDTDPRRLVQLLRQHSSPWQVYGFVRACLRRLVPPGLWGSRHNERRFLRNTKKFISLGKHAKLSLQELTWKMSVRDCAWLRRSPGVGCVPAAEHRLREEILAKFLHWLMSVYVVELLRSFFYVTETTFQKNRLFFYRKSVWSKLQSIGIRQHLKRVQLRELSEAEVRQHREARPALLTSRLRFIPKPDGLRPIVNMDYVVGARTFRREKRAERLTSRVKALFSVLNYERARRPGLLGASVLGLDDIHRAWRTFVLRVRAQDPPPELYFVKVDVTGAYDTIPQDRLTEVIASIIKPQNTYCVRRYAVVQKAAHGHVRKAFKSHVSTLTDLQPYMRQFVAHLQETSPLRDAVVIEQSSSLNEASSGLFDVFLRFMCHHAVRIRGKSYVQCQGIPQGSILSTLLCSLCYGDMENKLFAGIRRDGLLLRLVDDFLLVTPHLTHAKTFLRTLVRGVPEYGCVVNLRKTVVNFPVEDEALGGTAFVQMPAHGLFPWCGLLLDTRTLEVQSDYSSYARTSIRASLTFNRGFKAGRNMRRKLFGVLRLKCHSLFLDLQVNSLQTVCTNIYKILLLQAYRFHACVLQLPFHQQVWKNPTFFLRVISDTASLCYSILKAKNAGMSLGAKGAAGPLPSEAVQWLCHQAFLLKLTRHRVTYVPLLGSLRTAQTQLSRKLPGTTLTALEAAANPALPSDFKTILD

For `CN(C)CCCCn1c2ccc(-c3nc4ccc(N5CCN(CCO)CC5)cc4[nH]3)cc2c2cc(-c3nc4ccc(N5CCN(CCO)CC5)cc4[nH]3)ccc21`, the DC50 at Quadruplex DNA [1] amounted to 830 nM; on Quadruplex DNA [2], 860 nM; on Quadruplex DNA [3], 1390 nM. Further, the Activity entry in the experiment on MCF7, in the experiment with Quadruplex DNA [5] and in the experiment with Quadruplex DNA [10] was “Dose-dependent effect” throughout. The IC50 with MCF7 (MCF7, 72 h) came out at 11400 nM; in [7], 300 nM. Further, the outcome in the experiment with Quadruplex DNA [4], in the experiment on Quadruplex DNA [6] and in the experiment with Quadruplex DNA [8] was Active. In addition, the inhibition entry in experiment [7] is “Dose-dependent effect”. Further, the ΔTm with Quadruplex DNA [9] was determined as 7.35 °C.

As usually defined, the IC50 is the concentration at which inhibition is half-maximal. The ΔTm is the change in melting temperature against a reference sample.
